How the values were obtained:
VCaP = assay: Antiproliferative activity against human VCaP cells assessed as reduction in cell growth incubated for 96 hrs by propidium iodide based 2D monolayer assay; type: functional
In short: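 VCaP cells in RPMI 1640 with 10% FCS at 37 °C, 5% CO2, seeded 4,000–20,000 cells/well and left 24 h before dosing. Compounds from DMSO stocks were diluted in half-log steps in medium, 10 concentrations 0.0032–100 μM, triplicate wells, max 0.3% DMSO. After 96 h, cells were washed, stained with 7 μg/ml propidium iodide plus 0.1% Triton X-100 for 1–2 h at room temperature, and fluorescence read at ex 530/em 620 nm.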

Androgen receptor = biological target: T1, Androgen receptor (Rattus norvegicus, UniProt P15207); assay: Antagonist activity at GAL4-DBD fused rat androgen receptor expressed in UAS-bla 293 cells assessed as reduction in R1881-induced activation incubated for 16 hrs followed by fluorescence substrate addition and measured after 2 hrs by beta lactamase reporter gene assay; type: cell-based
T1 sequence (P15207 whole entry): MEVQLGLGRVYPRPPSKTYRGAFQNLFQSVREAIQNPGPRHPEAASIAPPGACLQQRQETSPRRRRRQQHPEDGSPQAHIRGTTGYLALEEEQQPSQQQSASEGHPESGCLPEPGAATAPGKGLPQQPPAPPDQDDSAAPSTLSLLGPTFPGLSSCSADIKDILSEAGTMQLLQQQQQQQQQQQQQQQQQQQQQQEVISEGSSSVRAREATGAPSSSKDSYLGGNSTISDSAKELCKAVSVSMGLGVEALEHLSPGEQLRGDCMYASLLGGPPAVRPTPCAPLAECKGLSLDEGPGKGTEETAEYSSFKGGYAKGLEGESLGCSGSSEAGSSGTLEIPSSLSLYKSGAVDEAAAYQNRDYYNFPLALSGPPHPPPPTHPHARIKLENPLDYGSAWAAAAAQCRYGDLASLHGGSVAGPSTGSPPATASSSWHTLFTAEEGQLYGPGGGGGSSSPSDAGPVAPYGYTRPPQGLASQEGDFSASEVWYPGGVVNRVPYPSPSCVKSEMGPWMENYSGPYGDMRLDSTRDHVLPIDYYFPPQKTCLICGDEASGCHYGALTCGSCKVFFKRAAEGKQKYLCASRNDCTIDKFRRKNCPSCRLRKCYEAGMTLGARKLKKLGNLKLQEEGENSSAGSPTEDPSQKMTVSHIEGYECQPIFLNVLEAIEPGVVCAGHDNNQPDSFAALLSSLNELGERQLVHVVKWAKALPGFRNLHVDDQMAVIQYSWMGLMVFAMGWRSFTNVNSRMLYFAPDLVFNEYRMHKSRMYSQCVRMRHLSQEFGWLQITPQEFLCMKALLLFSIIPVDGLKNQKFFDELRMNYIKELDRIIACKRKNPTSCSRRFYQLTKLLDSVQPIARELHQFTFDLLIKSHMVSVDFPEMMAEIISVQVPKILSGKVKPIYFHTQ

LNCaP = assay: Antiproliferative activity against human LNCAP cells assessed as reduction in cell growth incubated for 96 hrs by propidium iodide based 2D monolayer assay; type: functional
In short: (§1)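 After 24 h recovery, compound in medium or medium alone (control wells) was added at 10 half-log concentrations from 0.0032 to 100 µM, in triplicate, with at most 0.3% DMSO. After 96 h, wells were PBS-washed, stained with 7 µg/ml PI and 0.1% Triton X-100, and fluorescence read at 530/620 nm. IC50 came from a 4-parameter fit, geometric mean.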

DU-145 = assay: Antiproliferative activity against human DU145 cells assessed as reduction in cell growth incubated for 96 hrs by propidium iodide based 2D monolayer assay; type: functional; details: DU-145, 96 h; in short: as §1
CWR22R = assay: Antiproliferative activity against human 22Rv1 cells assessed as reduction in cell growth incubated for 96 hrs by propidium iodide based 2D monolayer assay; type: functional; details: 22Rv1, 96 h; in short: as §1

With `CC(O)(COc1ccc(C#N)cc1)C(=O)Nc1ccc(C#N)c(C(F)(F)F)c1` (racemic) the IC50 (VCaP) was 24.5 µM, the IC50 (Androgen receptor) was 0.036 µM and the IC50 (LNCaP) was 20.9 µM. It also gave an IC50 (DU-145) of 44.6 µM and an IC50 (CWR22R) of 24.8 µM.

— ChEMBL document CHEMBL4364301 (Eur J Med Chem, 2019)
